Laboratory results from the RNAGym collection of RNA variant scans (doi:10.1126/science.aae0568).
Variants at the floor of the assay were thinned out.

B1: tRNA (parent)
chain: GUUCCGUUGGCGUAAUGGUAACGCGUCUCCCUCCUAAGGAGAAGACUGCGGGUUCGAGUCCCGUACGGAACG

Variants of: B1
Assay: yeast fitness relative to wild type (ratio to wild type); higher = fitter; tRNA-Arg(CCU), competitive growth, 37 C, YPD
Summary of the method: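 A pool of Saccharomyces cerevisiae strains, each with a tRNA-Arg(CCU) gene variant at the native genomic locus, was competed in YPD at 37°C for 24 hours across six parallel replicates. The variants had been chemically synthesised at a 3% per-site mutation rate over 69 sites, and gene amplicons before and after competition were read by 100-nucleotide paired-end sequencing. Darwinian fitness relative to wild type rested on changes in genotype frequencies. Genotypes required ≥ 100 starting reads, and estimates < 0.5 were set to 0.5.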

Variant	yeast fitness
C33U C49U G51C	0.512
C33U G67A	0.776
U32A A42U U54C	≤ 0.5
C11U C62G A69U	0.578
U8A G12A A21G C62U	0.697
U3A C27U A69C	0.713
G41A U53A C61A G68C	0.584
C22A C49U	1.13
U2A C22A C49G	≤ 0.5
U28C G63U	0.521
A45U A70G	1.09
C49U C60G	0.609
C5U C46G G68U	≤ 0.5
C27A G41C A43C A45U	≤ 0.5
C11G A14U A42U	0.638
C61G A69G	0.567
A15U C24G A42C A43C	≤ 0.5
G12A G18C A42U	0.65
C5A U13G C24G C31A	0.514
C5U G52C	0.622
C11A A21C C31A C55G	≤ 0.5
G18C C27U C55G	0.67
A21C U53G C62U G68C	≤ 0.5
A45U G48A C55A	0.543

Variant	yeast fitness
U19C A40G	0.898
C24G A45C A69U	0.611
A15U C46G	0.825
A21U U28G	0.659
C29U A36C C46U U53A	≤ 0.5
C27U A36U	0.638
A20C U28C	0.929
C24A U47A	0.619
A15C A42G G67U	0.522
C5A A37C C49A	≤ 0.5
U16A A45G G50A	≤ 0.5
U2A C29U	0.884
C5U A65C G67C	0.566
C34A C49U G58C	≤ 0.5
G41A C61G	0.685
C5U A14U C30U G39C C60A A70C	≤ 0.5
C5A C62A	0.743
A20C C27A G52C	0.595
C11A U13G C34G A43U C61G	≤ 0.5
C4G C5A C27U G68A	≤ 0.5
G41A G67A	0.663
C4U A15G C60G	0.537
C4U G10A G39C	0.627
C5G G51A G52A	≤ 0.5

Variant	yeast fitness
U3A C66G G68C	0.623
U2C C27G U28A A43U	0.629
G18C C24U	0.641
C46A G58C C66U	0.998
U19C C22U C55A C66U	≤ 0.5
C4U C55A U64A A65U	≤ 0.5
U3C C5G A15G	≤ 0.5
C55G A65G	0.528
C5A C31U G58C U64C A70G	0.576
G10C A14U U19A C22U U59G A65C	≤ 0.5
U8G C24A U35G C46G U53C U54G	≤ 0.5
G12C A15U C49U	≤ 0.5
G25U C34G C55G U59C C60U G67U	≤ 0.5
U3G C5A	0.779
G9C C49U	0.703
U19A A37G A65G	0.707
C5A G44C G48A G51A	0.609
C29U C31U U59C C66U A70C	0.55
A15U A21C C29A U32A	0.728
A36C U47C	0.674
C11U A15G A69U	0.765
G9A G23C U64A	≤ 0.5
G10A G51C G58U	≤ 0.5
U8G C24A C30G A40G U47G	≤ 0.5

Variant	yeast fitness
C27U U32A A69U	0.774
A15C C34G C49G C66G G68C	0.612
G6A A40G A45U G56A	≤ 0.5
C5G G17C C49U C61A	≤ 0.5
C4A G9C C11G	≤ 0.5
U3G A15G C24G G44A G50A C55U	≤ 0.5
C5U G41A A42C G50C A70G	0.535
A15C C29A	≤ 0.5
C4G U8C U16A A21C C24G A37U C55U	≤ 0.5
G9A U53C	0.77
U16G U19G C33U A40C G41A A43C C61G	≤ 0.5
G9A G63A	1.06
C5U C24G	0.571
C27G C46U C61G G68U	≤ 0.5
U8C G12A G25A	0.734
C46A C61U A70C	0.861
U3G U26A U28G A45C U54C G67A A69U	≤ 0.5
U3C U64C	1.04
C24U A45U A57C G68A	≤ 0.5
A15U A45C C55U	≤ 0.5
C4G C11A U35A C49G	0.526
A20C G23U C60A	0.676
C27G U47C	0.652
C11G C22U A40C C46U C60A	≤ 0.5

Variant	yeast fitness
G12A U19A C24U	0.73
C49U A69C	1.01
C5U C11U A21C C24U U26C U28A C31G C49G	≤ 0.5
C11U C31G C55U C61U A65G	≤ 0.5
G17C C30U A36G G67U A70G	≤ 0.5
U3C G12A C31G U59A	0.537
C5G G10C G52A A69U	≤ 0.5
G10C G44A	0.699
U26G U32A G63A	≤ 0.5
C11G C22A C27G C31U U59A	0.569
A14C U16C C55U A70G	≤ 0.5
G25C A45U C60A	≤ 0.5
C4G G6A C11U C29A G63A A70G	≤ 0.5
A14G C24G G25C C27A A40C G51A	≤ 0.5
U3C A37C	0.82
U2A C5A C60A	≤ 0.5
C11A C29U C31G G58C	≤ 0.5
U2A A15U C27U C30A G41C C49A C55G C61A	≤ 0.5
C5A C11U U13C	0.57
A21U C22U C49A G67A	≤ 0.5
U16C A20G U32C	0.684
C11G A14G A37G G44A C60A C62U U64C G68A A69C	≤ 0.5
G25A C46U A57U	0.965
G6A C46U	0.976

Variant	yeast fitness
U2A A14G C22G C30G U47A	≤ 0.5
C27G C33A U47A	≤ 0.5
C11U A40C	0.755
U3G U28C	0.888
A14C C22A C55G	≤ 0.5
U19A C33U	0.777
G6A C31G A43C C49A U54C C60G	≤ 0.5
C5A U7C C22G C24U A37C G51C C55U U59G	≤ 0.5
U3C A14C A40U	≤ 0.5
C4G U8A G12A A57G	≤ 0.5
A20U C62A	0.73
C11U C31U A42G C62U A69C	≤ 0.5
C4G G17A U28A C31G A57G C62U	≤ 0.5
G10C A20U C22A	≤ 0.5
C31G A42U	0.983
A21C A65G	0.863
A14G G18A U26A A70C	≤ 0.5
A37U G44A U54A C62G C66G A69G	≤ 0.5
C22U C27U G51A A57U C61G	≤ 0.5
U8C C29U G56C	0.538
C22G G63C G68U	0.52
C34G G63A	0.633
A14G A15C C46A	0.578
C46G C60U G68C	≤ 0.5

Variant	yeast fitness
C4A U13A G18A G52A C55G	≤ 0.5
U19C A20C C33U U35A C49A	0.539
C11G G12C C49U C60G	≤ 0.5
C11U C29A C31G	≤ 0.5
U2G U13A U28A G39A G48A C61G C66G	≤ 0.5
C22U C34G G48C	≤ 0.5
A42G C66G	0.808
G9A G10C C11U U16G G41A A70G	≤ 0.5
A15U G58C	0.916
G12C G41C A57G	0.562
C22U A70U	0.842
G38C A40U G48A C66U	0.556
A20C C33A G48A C66U A70G	≤ 0.5
A36U G51A	0.61
C33U C49A	0.638
C4U U16C C61U	0.737
C22U A40G G63C G67C A69U	≤ 0.5
C5A C24U	0.71
C4A G9A C22A C27G G56A	≤ 0.5
U2A C5G C11G A20G	≤ 0.5
C5G G51U C55G A65C	≤ 0.5
C5G U59C	0.852
G10C C11U C27G A42G C55U	0.785
